The term IC50 denotes the concentration needed to halve the response being measured. A lower IC50 goes with greater potency. Broadly, the bioavailability is dose-corrected exposure relative to a reference, in per cent. A word on the half-life: it is the time in which the quantity being followed falls by half. A higher half-life goes with slow decline.

The values that follow come from ChEMBL document CHEMBL1153974, “Piperidinyl-2-phenethylamino inhibitors of DPP-IV for the treatment of type 2 diabetes” (Bioorg Med Chem Lett, 2009).

Series [1] addresses Dipeptidyl peptidase 4 (Homo sapiens, UniProt P27487). In words: Inhibition of human DPP4.
The nature of series [2]: Volume of distribution at steady state in rat at 1 mg/kg, iv. It counts as ADME, organism-based. Details: dose 1 mg/kg, route intravenous. The following applies: in vivo, read-out: Vdss.
A short description of series [3]: Volume of distribution at steady state in dog at 1 mg/kg, iv. It counts as ADME, organism-based, Canis lupus familiaris. Details: dose 1 mg/kg, route intravenous. The following applies: in vivo, read-out: Vdss.
In series [4] the target is Dipeptidyl peptidase 2 (Homo sapiens, UniProt Q9UHL4). In words: Inhibition of human DPP2.
The nature of series [5]: Bioavailability in human at 15 mg. It counts as ADME, organism-based. To be noted: in vivo. Put shortly: (§1)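 Human values projected from rat and dog ADME data by modeling; predicted plasma concentration–time profiles generated at varying doses.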
The nature of series [6]: Half life in human at 15 mg. It counts as ADME, organism-based. The following applies: in vivo. Put shortly:
as §1

The nature of series [7]: Clearance in dog plasma at 1 mg/kg, iv and 1 mg/kg, po. It counts as ADME, organism-based, Canis lupus familiaris.
Series [8] can be described thus: Half life dog at 1 mg/kg, iv. It counts as ADME, organism-based, Canis lupus familiaris. Details: dose 1 mg/kg, route intravenous. To be noted: in vivo.
Series [9] is described as follows: Clearance in human plasma at 15 mg. It counts as ADME, organism-based. The method, boiled down: as §1
The subject of series [10] is Rattus norvegicus. As to the kind of experiment: Inhibition of DPP4 in rat plasma at 5 mg/kg, po assessed as time required to inhibit 50% by PK/PD analysis. It counts as functional.
Series [11] in a line: Bioavailability in dog at 1 mg/kg, iv and 1 mg/kg, po. The following applies: in vivo. It counts as ADME, organism-based, Canis lupus familiaris.
Series [12] can be described thus: Bioavailability in rat at 1 mg/kg, iv and 5 mg/kg, po. It counts as ADME, organism-based. To be noted: in vivo.
The nature of series [13]: Half life in rat at 1 mg/kg, iv. It counts as ADME, organism-based. Details: dose 1 mg/kg, route intravenous. To be noted: in vivo.
Series [14] in a line: Clearance in rat plasma at 1 mg/kg, iv and 5 mg/kg, po. It counts as ADME, organism-based.
Series [15] is described as follows: Volume of distribution at steady state in human at 15 mg. To be noted: in vivo, read-out: Vdss. It counts as ADME, organism-based. Put shortly:
as §1

For series [16], the target named is Voltage-gated inwardly rectifying potassium channel KCNH2 (Homo sapiens, UniProt Q12809). As to the kind of experiment: Inhibition of human ERG by patch-clamp assay. A general note: Patch clamp records ionic current or voltage across a cell membrane.
Voltage-gated inwardly rectifying potassium channel KCNH2, sequence (Q12809 whole entry): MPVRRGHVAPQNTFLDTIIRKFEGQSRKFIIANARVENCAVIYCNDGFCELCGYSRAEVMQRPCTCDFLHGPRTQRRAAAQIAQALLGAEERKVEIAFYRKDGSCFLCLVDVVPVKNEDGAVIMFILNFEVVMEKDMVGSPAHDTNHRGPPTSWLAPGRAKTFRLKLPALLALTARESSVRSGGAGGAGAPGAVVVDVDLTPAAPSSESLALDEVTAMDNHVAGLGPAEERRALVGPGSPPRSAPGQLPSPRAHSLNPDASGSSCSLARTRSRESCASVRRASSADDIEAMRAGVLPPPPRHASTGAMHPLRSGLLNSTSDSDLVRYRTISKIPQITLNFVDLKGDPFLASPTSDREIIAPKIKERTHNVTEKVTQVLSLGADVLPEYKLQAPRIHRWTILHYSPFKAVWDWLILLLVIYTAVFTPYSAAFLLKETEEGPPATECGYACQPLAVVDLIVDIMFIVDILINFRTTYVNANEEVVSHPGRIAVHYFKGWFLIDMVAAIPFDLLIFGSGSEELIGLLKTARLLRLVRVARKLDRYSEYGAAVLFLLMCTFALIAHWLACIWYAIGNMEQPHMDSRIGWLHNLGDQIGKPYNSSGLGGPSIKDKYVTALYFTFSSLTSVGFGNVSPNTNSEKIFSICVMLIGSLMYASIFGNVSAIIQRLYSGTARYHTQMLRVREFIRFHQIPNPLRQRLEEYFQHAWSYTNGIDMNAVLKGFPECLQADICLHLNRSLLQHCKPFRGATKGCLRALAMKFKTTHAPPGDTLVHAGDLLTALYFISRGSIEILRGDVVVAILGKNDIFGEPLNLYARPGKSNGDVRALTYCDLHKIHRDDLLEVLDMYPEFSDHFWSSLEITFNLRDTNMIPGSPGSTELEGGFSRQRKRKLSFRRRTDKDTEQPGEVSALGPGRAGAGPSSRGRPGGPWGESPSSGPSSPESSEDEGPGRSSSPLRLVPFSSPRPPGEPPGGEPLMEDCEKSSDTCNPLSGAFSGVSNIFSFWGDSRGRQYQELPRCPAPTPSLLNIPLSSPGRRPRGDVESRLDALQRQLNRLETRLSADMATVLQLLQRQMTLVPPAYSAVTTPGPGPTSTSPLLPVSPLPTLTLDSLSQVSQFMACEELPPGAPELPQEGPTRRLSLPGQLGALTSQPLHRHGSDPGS

Dipeptidyl peptidase 4, sequence (P27487 whole entry): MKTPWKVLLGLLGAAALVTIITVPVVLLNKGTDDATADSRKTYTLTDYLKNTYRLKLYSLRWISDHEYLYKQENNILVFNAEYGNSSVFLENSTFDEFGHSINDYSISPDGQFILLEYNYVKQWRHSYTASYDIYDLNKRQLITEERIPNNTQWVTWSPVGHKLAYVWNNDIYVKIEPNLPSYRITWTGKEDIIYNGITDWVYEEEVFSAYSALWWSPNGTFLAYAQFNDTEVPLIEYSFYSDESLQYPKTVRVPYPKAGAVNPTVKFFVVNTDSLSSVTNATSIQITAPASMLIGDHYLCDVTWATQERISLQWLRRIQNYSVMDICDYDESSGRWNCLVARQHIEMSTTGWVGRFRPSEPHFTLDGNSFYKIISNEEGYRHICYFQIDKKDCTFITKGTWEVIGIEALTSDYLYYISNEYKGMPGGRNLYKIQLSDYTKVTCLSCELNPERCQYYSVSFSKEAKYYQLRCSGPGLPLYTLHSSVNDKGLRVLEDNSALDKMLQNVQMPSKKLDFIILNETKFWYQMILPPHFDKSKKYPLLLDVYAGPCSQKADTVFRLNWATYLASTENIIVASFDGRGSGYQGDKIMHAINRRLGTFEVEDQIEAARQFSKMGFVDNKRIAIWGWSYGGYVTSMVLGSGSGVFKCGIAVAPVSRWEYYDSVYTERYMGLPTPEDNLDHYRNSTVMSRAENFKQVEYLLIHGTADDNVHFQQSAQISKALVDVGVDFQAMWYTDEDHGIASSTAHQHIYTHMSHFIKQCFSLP

Turning to `Fc1cc(F)c(C[C@@H]2CCCCN2)cc1F`, in series [1], the IC50 is greater than 30 µM.
On the same count and under the same terms, in the case of `NCCc1cc(F)c(F)cc1F` it was greater than 30 µM.
In the case of `Cc1cc2ncc(C(=O)N3CCC([C@H](N)Cc4cc(F)c(F)cc4F)CC3)c(C)n2n1`, the figures for the Vd in series [2], in series [3] and in series [15] were 2.2 L/kg, 2.2 L/kg and 1 L/kg, respectively. For the same compound, the IC50 in series [4] turned out to be 16.8 µM. The bioavailability in [5] came out at 70%; in series [11], 52%; in [12], 70%. Moreover, the half-life was 3.5 h in series [6], 3.71 h in series [8] and 5.09 h in series [13]. Also, the clearance in series [7] turned out to be 0.774 L/h/kg; in series [9] it was 0.204 L/h/kg; in series [14], 1.08 L/h/kg. Besides, in series [10], the Activity was greater than 20 h.
In the case of `Cc1ncc(C)c(C(=O)N2CCC([C@H](N)Cc3cc(F)c(F)cc3F)CC2)n1`, the half-inhibitory concentration (IC50) in series [16] is 85 µM; in series [4] it was greater than 30 µM. For the same compound, the Activity in series [10] came out at 8 h.
The like results for `Cc1nccnc1C(=O)N1CCC([C@H](N)Cc2cc(F)c(F)cc2F)CC1` were, in that order, 55 µM, greater than 30 µM and 12 h.
In [4], `N[C@H](Cc1cc(F)c(F)cc1F)C1CCN(C(=O)c2cnc3ncccn23)CC1` yielded an IC50 of 10.8 µM. Besides, the Activity in series [10] is greater than 24 h.
With `N[C@H](Cc1cc(F)c(F)cc1F)C1CCN(C(=O)c2ccc(F)cc2F)CC1`, the IC50 in series [4] came to 11.1 µM.
On the same count and under the same terms, in the case of `N[C@H](Cc1cc(F)c(F)cc1F)C1CCN(C(=O)c2cc3ccccc3cn2)CC1` it was 10.2 µM.
Turning to `N[C@H](Cc1cc(F)c(F)cc1F)CC1CCCCC1`, the IC50 in [1] was greater than 30 µM.
As to `Nc1nccnc1C(=O)N1CCC([C@H](N)Cc2cc(F)c(F)cc2F)CC1`, the IC50 in [4] was 9.11 µM.
